# Screening results from PubChem.
# TAAR1 antagonist: antagonists of human TAAR1; AID 624466; inhibition, % at 3 µM; CHO RD-HGA16 TAAR1, Fluo-8 calcium fluorescence, antagonist; hit rate 1.5% among 360,000;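 active = inhibition above a per-plate cutoff, the mean inhibition of test compounds on that plate plus 3 SD, cut at about 49% in these data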;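 also: 0% = DMSO plus EC80 beta-PEA response and 100% = DMSO alone without agonist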
# Target sequence (Q96RJ0 whole entry, looked up): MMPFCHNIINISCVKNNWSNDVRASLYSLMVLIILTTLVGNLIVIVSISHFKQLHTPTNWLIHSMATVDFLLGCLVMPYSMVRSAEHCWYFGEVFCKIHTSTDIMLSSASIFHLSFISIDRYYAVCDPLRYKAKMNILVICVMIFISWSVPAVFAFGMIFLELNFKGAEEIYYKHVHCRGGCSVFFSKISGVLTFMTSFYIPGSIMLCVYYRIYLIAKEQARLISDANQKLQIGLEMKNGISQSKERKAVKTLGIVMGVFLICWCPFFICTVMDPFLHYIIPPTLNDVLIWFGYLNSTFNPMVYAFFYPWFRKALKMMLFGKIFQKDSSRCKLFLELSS
#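 Material: CHO RD-HGA16 cells bearing hTAAR1; compound dosing: one-point dosing, 3 µM nominal final; schedule: dye loading 75 min at 37 °C, then 30 min room temperature; measured by: calcium fluorescence with Fluo-8; control set: vehicle and agonist controls; replication: n of 1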
# NS3 helicase inh: HCV NS3 helicase inhibition; NS3 helicase DNA unwinding, Cy5 molecular beacon fluorescence; hit rate 0.56% among 290,000; inhibition, % at 10.9 µM;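 active = inhibition above the mean of all tested compounds plus 3 SD, set per campaign, cut at about 35% in these data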;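 also: 0% = DMSO wells and 100% = thioflavine S control wells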
#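 Control set: DMSO versus 110 µM thioflavine S; Material: NS3 helicase fragment of HCV; Measured by: Cy5 fluorescence at 0 and 60 min, beacon hairpin quenching; Read-out basis: percent inhibition from t60/t0 fluorescence ratio; Times: reaction time 60 min, 25 °C; Repeats: single replicate; Compound dosing: single dose, 10.9 µM nominal final, DMSO 0.8% final.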
# TAAR1 agonist: agonists of human TAAR1; CHO RD-HGA16 TAAR1, Fluo-8 calcium fluorescence; vehicle wells 0%, saturating PEA agonist 100%; Q96RJ0; activation, % at 3 µM; AID 624467; hit rate 0.99% among 360,000;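 active = activation above the mean activation of all test compounds in the run plus 3 SD, cut at about 38% in these data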
#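 test system = CHO RD-HGA16 cells carrying human TAAR1 plus Gα16 | schedule = 17-24 h seeding, 75 min 37 °C dye, 30 min RT | compound dosing = 3 µM single concentration | control set = DMSO and PEA EC100 | replicates = n 1 | signal = Fluo-8 fluorescence, 5 s baseline then 140 s kinetic read | measure = percent activation vs PEA EC100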
# rCAG RNA binder: r(CAG) repeat RNA binding; TO-PRO-1 dye displacement fluorescence; inhibition, % at 3 µM; hit rate 1.3% among 370,000;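 active = inhibition above the plate cutoff, the mean of all test compounds on that plate plus 3 SD, cut at about 35% in these data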;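 also: 0% = DMSO alone and 100% = 100 µM mitoxantrone as full dye displacement; higher means more dye released from RNA so lower well fluorescence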
# core dimer inh: HCV core protein dimerization inhibition; TR-FRET GST/Flag-core106 dimerization, 1536-well; inhibition, % at 5 µM; hit rate 0.33% among 300,000; AID 1899;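 active = inhibition above the mean of all tested compounds plus 3 SD, set per screening campaign, cut at about 45% in these data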
#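 System: GST-tagged and Flag-tagged HCV core protein residues 1-106 / Input: core106 proteins, GST 13.5 nM and Flag 17 nM / Buffer or medium: KF-containing HEPES buffer, pH 7.45, DTT, CHAPS, BSA / Probe or stimulus: Eu-anti-GST and XL665-anti-Flag labelled anti-tag antibodies / Schedule: 4 h, 22.5 °C incubation / Technique: TR-FRET 671 and 617 nm emission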
# TAAR1 ag conf: confirmation of human TAAR1 agonists; shares compounds with TAAR1 agonist; CHO RD-HGA16 TAAR1, Fluo-8 calcium fluorescence; scaled: DMSO 0%, maximal phenethylamine 100%; activation, % at 3 µM; hit rate 82% among 2,400;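 active = activation above a cutoff set at the run's mean compound activation plus 3 SD, cut at about 39% in these data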
# Ga16 ag counter: nonselective agonism, TAAR1 counter-screen; shares compounds with TAAR1 agonist; CHO-Ga16 parental, Fluo-8 calcium fluorescence; normalized to maximal ATP response, DMSO zero; activation, % at 3 µM; hit rate 50% among 2,400; AID 651787;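 active = activation above the run cutoff, the mean activation over all tested wells plus 3 SD, cut at about 12% in these data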;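 also: 0% = DMSO wells and 100% = maximal ATP response on the peak over basal ratio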
# TAAR1 desensitize: counter-screen for human TAAR1 agonists: agonists that desensitize TAAR1; shares compounds with TAAR1 agonist; CHO RD-HGA16 hTAAR1, Fluo-8 calcium, beta-PEA response inhibition; inhibition, % at 3 µM; hit rate 46% among 2,400;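 active = inhibition above the run cutoff, the mean inhibition of all test compounds plus 3 SD, cut at about 49% in these data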;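 also: beta-PEA stimulus applied at its EC80; loss of beta-PEA calcium signal after compound pretreatment read as receptor desensitization; 0% = DMSO with beta-PEA at EC80 and 100% = DMSO alone without agonist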
# Ga16 antag count: nonselective Ga16 antagonism, counter-screen. shares compounds with TAAR1 agonist. CHO-Ga16 ATP-induced calcium, Fluo-8 fluorescence. inhibition, % at 3 µM. hit rate 39% among 2,400. AID 651952;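 active = inhibition above the plate's mean compound inhibition plus 3 SD, computed per plate, cut at about 22% in these data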;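 also: 0% = EC80 ATP with DMSO and 100% = DMSO wells without ATP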
# * = called active by the depositor; i = inactive; nt = no result given; ! = not active in a repeat. The list is not random: actives were taken first. Their share in the collection is about 3.7%.
SMILES,TAAR1 antagonist,NS3 helicase inh,TAAR1 agonist,rCAG RNA binder,core dimer inh,TAAR1 ag conf,Ga16 ag counter,TAAR1 desensitize,Ga16 antag count
Cc1nc(Nc2ccccc2)sc1C(=O)c1ccc(F)cc1,7,-5,-2,1,2,nt,nt,nt,nt
COc1cc(NC(=O)C2CCCN(S(=O)(=O)c3ccccc3[N+](=O)[O-])C2)cc(OC)c1 (stereo not drawn),nt,nt,nt,11,nt,nt,nt,nt,nt
O=C(Nc1cccc2ccccc12)N1CCc2ccccc2C1,74*,-3,77*,-4,8,78*,2,65*,8
COC(=O)C12C=C3CC(c4ccc(C)s4)=C3C(=O)N1Cc1[nH]c3ccccc3c1C2 (stereo not drawn),nt,nt,nt,6,nt,nt,nt,nt,nt
CCN(CC)c1ccc(/C=C(\C#N)c2ccccn2)cc1,nt,-15,nt,nt,0,nt,nt,nt,nt
COc1cccc(-c2cc(C(=O)Nc3cnn(Cc4ccc(F)cc4)c3)no2)c1,47,2,46*,-1,1,6,9,27,23*
CCN(CC(=O)Nc1cccc(C(C)=O)c1)S(=O)(=O)c1ccc(OC)cc1,1,-5,5,-5,1,nt,nt,nt,nt
CCN(c1ccccc1)S(=O)(=O)c1ccc(C(=O)NCC(c2ccccc2OC)N2CCCC2)cc1 (stereo not drawn),15,nt,46*,6,nt,60*,13*,26,25*
Clc1ccc(OCCNCCc2ccccc2)cc1,11,-30,81*,-2,-2,92*,10,75*,17
CCCCc1cc(=O)oc2cc(C)cc(OCC(=O)NCc3ccccn3)c12,14,-4,2,-6,10,nt,nt,nt,nt
O=C(COC(=O)COc1ccccc1)Nc1cccc([N+](=O)[O-])c1,-14,-3,2,3,-1,nt,nt,nt,nt
O=c1c2ccc(Cl)cc2nc(-c2cccc(C(F)(F)F)c2)n1O,2,9,52*,7,-5,22,32*,8,11
CCn1c(C)nc2cc(C(=O)NNC(=S)Nc3ccc(Cl)cc3)ccc21,2,-3,54*,20,1,61*,4,33,9
O=C1/C(=C\c2ccc(O)cc2)SC(=S)N1Cc1ccccc1,22,-8,19,28,-7,nt,nt,nt,nt
O=C(O)/C=C/C(=O)NCCC1=CCCCC1,84*,3,73*,-3,0,95*,0,97*,7
CCN1C(N(C)CCc2cccs2)=N[C@@H](c2ccccc2)C(C(=O)OC)=C1C,18,-28,68*,3,4,74*,6,35,1
CCCc1cnc(Nc2nc(C(N)Cc3ccc(C(F)(F)F)cc3)cs2)nc1 (stereo not drawn),34,nt,68*,12,nt,80*,63*,54*,59*
O=C(COC(=O)/C=C/c1cccc(C(F)(F)F)c1)NCc1cccs1,66*,nt,79*,0,nt,66*,44*,45,19
Cc1ccc(S(=O)(=O)Oc2ccc(/C=C(/NC(=O)c3ccccc3)C(=O)NCC(=O)O)cc2)cc1,2,21,5,34,-7,nt,nt,nt,nt
Cc1cccc(C(=O)NC(=S)N2CCc3ccccc3C2)c1,18,-3,62*,1,2,65*,3,32,7
CCN(CC)CCNC(=O)c1ccc(Cl)c(S(=O)(=O)Nc2ccc(Cl)cc2)c1,39,-12,70*!,6,-3,4,1,9,4
CCOC(=O)c1csc(NC(=O)C2CCCN(S(=O)(=O)c3ccc(C)cc3)C2)n1 (stereo not drawn),nt,nt,nt,1,nt,nt,nt,nt,nt
c1ccc(C[C@H]2CN=C(Nc3ccccc3)N2CC2CCCCCC2)cc1,13,nt,30,4,nt,nt,nt,nt,nt
Cc1ccc2nc(-c3ccc(NC(=O)CN4C(=O)c5ccccc5C4=O)cc3)sc2c1,6,12,1,3,5,nt,nt,nt,nt
O=C(NCN1CCc2ccccc2C1)c1cnccn1,57*,4,95*,-3,-5,88*,0,65*,8
SMILES,TAAR1 antagonist,NS3 helicase inh,TAAR1 agonist,rCAG RNA binder,core dimer inh,TAAR1 ag conf,Ga16 ag counter,TAAR1 desensitize,Ga16 antag count
c1cc(-c2cc3nc(NCC4CC4)ccn3n2)ccc1OCCN1CCOCC1,42,nt,9,5,nt,nt,nt,nt,nt
CC(C)Cn1c(SCC(=O)N2CCc3ccccc3C2)nc(O)cc1=O,nt,nt,nt,25,nt,nt,4,nt,2
O=C(NCCc1c[nH]c2ccccc12)OCc1cn(Cc2ccc(C(F)(F)F)cc2)nn1,nt,nt,nt,1,nt,nt,nt,nt,nt
COc1ccc(/C=N\NC(=O)c2ccccc2)cc1COc1ccccc1,32,16,5,2,6,nt,nt,nt,nt
COc1cc(C(=O)NC2CCCCN(Cc3cccc(Cl)c3)C2=O)cc(OC)c1OC (stereo not drawn),nt,nt,nt,-4,nt,nt,nt,nt,nt
O=C(NNC(=S)NC(=O)c1ccccc1)c1cccc([N+](=O)[O-])c1,29,1,96*,9,2,84*,65*,28,20
COc1ccc(NC(=O)/C(C#N)=C/c2ccc(Br)o2)cc1,24,17,0,9,11,nt,nt,nt,nt
C[C@H]1[C@H](c2ccccc2)Oc2cccc(NCCc3ccccc3)c2S(=O)(=O)N1Cc1cccc(F)c1,7,nt,61*,5,nt,41*,4,2,3
COC(=O)c1sc(NC(=S)NC(=O)c2ccccc2Cl)nc1C,-15,-5,50*,4,13,29,23*,11,12
N#CCSc1nnc(COc2cccc3ccccc23)n1-c1cccc(Cl)c1,23,-4,3,-1,18,nt,nt,nt,nt
C=CCN=C1NC(c2cccc(F)c2)C(C(=O)OC)=C(C)N1Cc1cccc(C(F)(F)F)c1 (stereo not drawn),92*,nt,107*,5,nt,89*,55*,92*,73*
O=C(NC1CCCC1)[C@@H]1CCCN1C(=O)[C@H](Cc1cccnc1)NC(=O)N1CCOCC1,-6,nt,3,2,nt,nt,nt,nt,nt
CC12CCCC(=O)C1CCC(=Cc1ccco1)C2=O (stereo not drawn),-3,nt,1,2,nt,nt,nt,nt,nt
CN(C)CCCN(C(=O)c1ccc(S(=O)(=O)N2CCCCCC2)cc1)c1nc2ccc(F)cc2s1,16,-43,67*,-6,-17,68*,30*,38,20
